This is an account of results in ChEMBL document CHEMBL3877291, “Structure-guided design of novel Trypanosoma brucei Methionyl-tRNA synthetase inhibitors” (Eur J Med Chem, 2016).

Data set [1] can be described thus: Inhibition of Trypanosoma brucei methionyl tRNA synthetase preincubated for 15 mins followed by L-methionine substrate addition measured after 120 mins by ATP- depletion chemiluminescence assay. The gist of the method:
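Triplicate. Compound pre-incubated 15 min at room temperature with 50 nM TbMetRS, 200 µg/mL E. coli tRNA, 0.1 U/mL pyrophosphatase, 0.2 mM spermine, BSA, DTT, 25 mM HEPES-KOH pH 7.9, 10 mM MgCl2, 50 mM KCl, 2% DMSO. Started with 100 nM ATP and 32 µM L-methionine; after 120 min, Kinase-Glo luminescence read. IC50 from sigmoidal dose-response fit.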

Data set [2] relates to Trypanosoma brucei. Briefly: Binding affinity to Trypanosoma brucei methionyl-tRNA synthetase assessed as change in melting temperature at 100 uM by SYPRO orange dye based thermal shift assay. The gist of the method: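 TbMetRS in 100 mM HEPES pH 7.5, 100 mM NaCl, 10 mM ATP-Mg with SYPRO Orange; compound at 100 µM final. Fluorescence measured in triplicate from 25 to 90 °C in 0.2 °C steps. Tm taken as the temperature of the first-derivative maximum.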

Data set [3] deals with Trypanosoma brucei. Briefly: Antitrypanosomal activity against Trypanosoma brucei 427 bloodstream forms assessed as parasitic growth inhibition after 48 hrs by alamar blue assay. It is filed as functional. The settings on record: Trypanosoma brucei, 427, 48 h. The essentials:
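Bloodstream-form strain 427 trypomastigotes cultured in HMI-9 with 10% FBS, penicillin and streptomycin at 37°C, 5% CO2. Seeded at 1 × 10^4 per well, serial compound dilutions from 20 mM DMSO stocks, triplicate. Growth read with Alamar Blue at 48 h; pentamidine run as positive control in each assay.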

Data set [4] in a line: Cmax in mouse at 50 mg/kg, administered through oral gavage by LC-MS analysis. It is filed as ADME, organism-based. Also noted: dose 50 mg/kg, route oral. Conditions: in vivo. The gist of the method:
(§1)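 Mice dosed by oral gavage at 50 mg/kg in 0.2 mL vehicle (7% tween80, 3% ethanol, 5% DMSO, 0.9% saline); plasma compound levels followed to give Cmax and AUC.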

Data set [5] is described as follows: Selectivity index, ratio of EC50 for human CRL-1855 cells to EC50 for Trypanosoma brucei 427 bloodstream forms. It is filed as toxicity, cell-based. Conditions: read-out: Ratio EC50.
Data set [6] in a line: Cytotoxicity against human CRL-1855 cells assessed as cell viability after 48 hrs by alamar blue assay. It is filed as toxicity, cell-based. The gist of the method: (§2)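 CRL-1855 cells grown in RPMI and HepG2 cells in DMEM/F-12, both with 10% FBS, penicillin and streptomycin. Plated at 5 × 10^3 per well with serial compound dilutions in quadruplicate for 48 h. Alamar Blue added for a further 4 h at 37 °C, 5% CO2. OD570–600 viability referenced to untreated cells.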

A short description of data set [7]: AUC in mouse at 50 mg/kg, administered through oral gavage by LC-MS analysis. It is filed as ADME, organism-based. The settings on record: in vivo. The gist of the method:
as §1

The nature of data set [8]: Cytotoxicity against human HepG2 cells assessed as cell viability after 48 hrs by alamar blue assay. It is filed as toxicity, cell-based. The essentials: as §2
The test system of data set [9] is Trypanosoma brucei. The data set can be described thus: Inhibition of Trypanosoma brucei 427 recombinant full length N-terminal 6His-tagged methionyl tRNA synthetase expressed in Escherichia coli assessed as decrease in incorporation of [3H]L-methionine into tRNA at 10 uM preincubated for 15 mins followed by Escherichia coli tRNA addition measured after 120 mins by scintillation counting method.

Data set [10] has as its system Trypanosoma brucei. Briefly: Inhibition of Trypanosoma brucei 427 recombinant full length N-terminal 6His-tagged methionyl tRNA synthetase expressed in Escherichia coli assessed as decrease in incorporation of [3H]L-methionine into tRNA at 1 uM preincubated for 15 mins followed by Escherichia coli tRNA addition measured after 120 mins by scintillation counting method.

Molecule `O=C(N[C@H]1CCCN(c2nc3nc(Cl)ccc3[nH]2)C1)c1cc(Cl)cc(Cl)c1` displayed a concentration for half-maximal inhibition (IC50) in [1] of more than 10000 nM. Also, the thermal shift (ΔTm) in [2] was 0 °C. Moreover, the EC50 in data set [3] is more than 20000 nM.
Taken in the same sequence, the figures for `Clc1cc(Cl)cc(CN[C@@H]2CCC[C@H](c3nc4nc(Cl)ccc4[nH]3)C2)c1` were 106 nM, 13.1 °C and 580 nM.
On the same counts, the results for `Clc1cc(Cl)cc(CN[C@@H]2CCN(c3nc4ccc(Cl)nc4[nH]3)C2)c1` are 696 nM, 7.2 °C and 9010 nM.
On the same counts, the results for `Clc1cc(Cl)cc(CNC2CCN(c3nc4nc(Cl)ccc4[nH]3)CC2)c1` are 4970 nM, 5.8 °C and 13300 nM.
`Clc1cc(Cl)cc(CN[C@@H]2CCCN(c3nc4nc(Cl)ccc4[nH]3)C2)c1` returned a concentration for half-maximal inhibition (IC50) in data set [1] of 192 nM. Further, the ΔTm in [2] amounted to 13.1 °C. Further, in [3], the concentration for a half-maximal effect (EC50) turned out to be 999 nM.
Regarding `Clc1cc(Cl)cc(CN[C@H]2CCCN(c3nc4nc(Cl)ccc4[nH]3)C2)c1`, the peak level in data set [4] (Cmax) was 37.6 µM. Also, the selectivity ratio in data set [5] came to 751. Moreover, the 50% effective concentration (EC50) at 48 h in data set [6] came out at 29300 nM; in data set [8], 49000 nM. In addition, in data set [7], the AUC came to 104 µM·h. In data set [1], this molecule registered an IC50 of less than 50 nM. In data set [2], the shift in melting temperature (ΔTm) turned out to be 19 °C. In addition, the 50% effective concentration (EC50) in data set [3] was found to be 39 nM.
Molecule `O=C(Cc1cc(Cl)cc(Cl)c1)N1CCCC(c2nc3ccccc3[nH]2)C1` (stereo not given) displayed a half-maximal inhibitory concentration (IC50) in data set [1] of 288 nM. For the same molecule, the thermal shift (ΔTm) in [2] worked out at 7.8 °C. In data set [3], the 50% effective concentration (EC50) was more than 5000 nM.
Taken in the same sequence, the figures for `Clc1cc(Cl)cc(CNC2CN(c3nc4nc(Cl)ccc4[nH]3)C2)c1` were 2170 nM, 6.4 °C and 15300 nM.
In [1], `Clc1cc(Cl)cc(CN[C@H]2CCN(c3nc4ccc(Cl)nc4[nH]3)C2)c1` registered an IC50 of less than 50 nM. Also, in data set [2], the ΔTm came to 11.4 °C. The EC50 in data set [3] came out at 1540 nM.
As to `N=C(N)c1ccc(OCCCCCOc2ccc(C(=N)N)cc2)cc1` [PENTAMIDINE], in data set [3], the EC50 was 0.9 nM.
Consider `O=C(Cc1cc(Cl)cc(Cl)c1)N1CCCC(c2nc3cc(Cl)ccc3[nH]2)C1` (stereo not given), for which the results for the half-maximal effective concentration (EC50) at 48 h in data set [6] and in data set [8] were 22800 nM and 35400 nM, respectively. Further, in data set [1], the IC50 stood at 60 nM. Further, the ΔTm in data set [2] came to 7.2 °C. Also, the half-maximal effective concentration (EC50) in data set [3] came to 1400 nM.
`Clc1cc(Cl)cc(CNCCCc2nc3ccc(Cl)cc3[nH]2)c1` displayed an IC50 in [1] of 243 nM. Besides, in [2], the thermal shift (ΔTm) stood at 10.8 °C. For the same molecule, the EC50 in [3] worked out at 2150 nM.
Take `CCN(CC)CCCC(C)Nc1c2ccc(Cl)cc2nc2ccc(OC)cc12` (stereo not given) [QUINACRINE]: the concentration giving a half-maximal response (EC50) at 48 h in data set [6] is 2120 nM; in [8], 11900 nM.
As for `Clc1cc(Cl)cc(NCC2CCCN(c3nc4nc(Cl)ccc4[nH]3)C2)c1` (stereo not given), the results for the EC50 at 48 h in data set [6] and in [8] were 15400 nM and 29200 nM, respectively. In addition, in data set [1], the IC50 is less than 50 nM. Also, the ΔTm in data set [2] worked out at 14.4 °C. The concentration for a half-maximal effect (EC50) in data set [3] turned out to be 343 nM.
`O=C(Nc1cc(Cl)cc(Cl)c1)[C@H]1CCCN(c2nc3nc(Cl)ccc3[nH]2)C1` had an IC50 in [1] of more than 10000 nM. The ΔTm in data set [2] stood at 2.6 °C. For the same molecule, the 50% effective concentration (EC50) in data set [3] is more than 20000 nM.
As for `Clc1cc(Cl)cc(CO[C@H]2CCCN(c3nc4nc(Cl)ccc4[nH]3)C2)c1`, half-maximal inhibition in data set [1] (IC50) required 196 nM. Further, the ΔTm in data set [2] is 7.5 °C. Moreover, the EC50 in [3] was found to be 8800 nM.
`Clc1cc(Cl)cc(CNCCSc2nc3nc(Cl)ccc3[nH]2)c1` registered a half-maximal inhibitory concentration (IC50) in [1] of 1050 nM. In addition, in data set [3], the EC50 stood at 1400 nM.
In the case of `Clc1cc(Cl)cc(CNC2CCCN(c3nc4nc(Cl)ccc4[nH]3)C2)c1` (stereo not given), the concentration for a half-maximal effect (EC50) at 48 h was 46200 nM in data set [6] and more than 50000 nM in data set [8]. In data set [1], this molecule had a concentration for half-maximal inhibition (IC50) of less than 50 nM. Also, in data set [2], the ΔTm stood at 18.4 °C. For the same molecule, the EC50 in data set [3] was found to be 82 nM.
Taken in the same sequence, the figures for `Clc1cc(Cl)cc(CNCCCc2nc3ccc(Cl)nc3[nH]2)c1` were 45700 nM, 45600 nM, less than 50 nM, 12.8 °C and 307 nM.
`Clc1cc(Cl)cc(CCN2CCCC(c3nc4nc(Cl)ccc4[nH]3)C2)c1` (stereo not given) gave an IC50 in [1] of more than 10000 nM. For the same molecule, the shift in melting temperature (ΔTm) in data set [2] amounted to 6 °C. Further, in [3], the half-maximal effective concentration (EC50) stood at 3760 nM.
On to `O=C(Cc1cc(Cl)cc(Cl)c1)N1CCCC(c2nc3c(Cl)cccc3[nH]2)C1` (stereo not given), for which half-maximal inhibition in data set [1] (IC50) required 926 nM. Moreover, in [2], the ΔTm came out at 7.4 °C. The concentration for a half-maximal effect (EC50) in data set [3] was 8810 nM.
Taken in the same sequence, the figures for `Clc1cc(Cl)cc(CNC2CCCCN(c3nc4nc(Cl)ccc4[nH]3)C2)c1` (stereo not given) were 682 nM, 6.8 °C and 1810 nM.
Taken in the same sequence, the figures for `Clc1cc(Cl)cc(CNC2CCCC(c3nc4cc(Cl)ccc4[nH]3)C2)c1` (stereo not given) were 580 nM, 12.6 °C and 1950 nM.
Regarding `Cc1cc2cc(C(=O)N3CCCC(c4nc5ccccc5[nH]4)C3)ccc2o1` (stereo not given), the inhibition turned out to be 78% in [9] and 20% in data set [10].
Take `Clc1cc(Cl)cc(CNC2CCCC(c3nc4nc(Cl)ccc4[nH]3)C2)c1` (stereo not given): the concentration giving a half-maximal response (EC50) at 48 h in [6] worked out at 33100 nM; in [8], 32300 nM. For the same molecule, 124 nM corresponded to half-maximal inhibition in data set [1] (IC50). The ΔTm in data set [2] is 14.2 °C. The EC50 in [3] amounted to 359 nM.
